From ChEMBL document CHEMBL1121471, “Synthesis and structure-activity relationships among alpha-adrenergic receptor agonists of the phenylethanolamine type” (J Med Chem, 1980)

What was measured:
[1] = target: T1, Adrenergic receptor alpha (Rattus norvegicus) (UniProt P15823+P23944+P43140+P22086+P19328+P22909); experiment: Ratio of maximum contraction of rat aorta elicited versus that elicited by noradrenaline (defined as intrinsic activity); type: functional, tissue-based
How it was run: (§1)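 Helical strips of rat aorta (1.5–2 cm × 3–4 mm) were held in Krebs-Henseleit at 37 °C, gassed with 95% O2/5% CO2, at 2 g resting tension, and equilibrated about 2 h. Cumulative contraction curves were recorded isometrically, first for norepinephrine, then after washout and 1 h rest for the test agonist. pD2 (−log ED50) was derived by the Ariens–Van Rossum method. Intrinsic activity is the compound's maximum response divided by the norepinephrine maximum.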

[2] = target: T1, Adrenergic receptor alpha (Rattus norvegicus); experiment: Binding affinity to alpha adrenergic receptors in rat aorta; type: tissue-based; how it was run: as §1
[3] = Intrinsic activity of the compound, which is expressed as the ratio of the maximum response to the maximum response to norepinephrine; type: functional; how it was run: as §1

Row | Structure (SMILES) | Ratio [1] | pD2 [2] | Intrinsic [3]
1 | NCC(O)c1ccc(C2CCCCC2)c(O)c1 (stereo not drawn) | 0.7 | 4.86 | –
2 | NCC(O)c1ccc(Br)c(O)c1 (stereo not drawn) | 1 | 5.58 | –
3 | CCc1ccc(C(O)CN)cc1O (stereo not drawn) | 1.1 | 5.2 | –
4 | COc1ccc(C(O)CN)cc1O (stereo not drawn) | 1 | 4.97 | –
5 | NCC(O)c1ccc(I)c(O)c1 (stereo not drawn) | 0.9 | 4.99 | –
6 | Cc1ccc(C(O)CN)cc1O (stereo not drawn) | – | 5.66 | 1.3
7 | NC[C@H](O)c1ccc(O)c(O)c1 | 1 | 8.8 | –
8 | NCC(O)c1ccc(Cl)c(O)c1 (stereo not drawn) | 1.1 | 6.35 | –
9 | NCC(O)c1ccc(O)c(C2CCCCC2)c1 (stereo not drawn) | 1.1 | 6.73 | –
10 | CS(=O)(=O)Nc1ccc(C(O)CN)cc1O (stereo not drawn) | 0.8 | 3.2 | –
11 | CS(=O)(=O)Nc1cc(C(O)CN)ccc1O (stereo not drawn) | 1.1 | 7.19 | –
12 | CCc1cc(C(O)CN)ccc1O (stereo not drawn) | 0.9 | 6.09 | –
13 | NCC(O)c1ccc(O)c(F)c1 (stereo not drawn) | 1 | 6.78 | –
14 | CC(C)c1ccc(C(O)CN)cc1O (stereo not drawn) | 0.7 | 5 | –
15 | Cc1cc(C(O)CN)ccc1O (stereo not drawn) | 1 | 5.96 | –
16 | CC(C)c1cc(C(O)CN)ccc1O (stereo not drawn) | 1.2 | 6.53 | –
17 | NCC(O)c1ccc(O)c(Cl)c1 (stereo not drawn) | 1 | 5.85 | –
18 | NCC(O)c1ccc(O)c(Br)c1 (stereo not drawn) | 1.1 | 5.57 | –
19 | NCC(O)c1ccc(O)c(I)c1 (stereo not drawn) | 0.9 | 5.5 | –
20 | COc1cc(C(O)CN)ccc1O (stereo not drawn) | 1.1 | 6.23 | –
21 | NCC(O)c1ccc(O)c(C(=O)O)c1 (stereo not drawn) | 1 | 4.07 | –
22 | NCC(O)c1cccc(O)c1 (stereo not drawn) | 1 | 8.21 | –
23 | COC(=O)c1cc(C(O)CN)ccc1O (stereo not drawn) | 0.9 | 4.85 | –
24 | NCC(O)c1ccc(O)cc1 (stereo not drawn) | 1.1 | 6.08 | –
